Measurements: PMC2738612 (Biochemistry, 2009)

Columns and labels:
[1] = system: MMP-2 CBD modules; conditions: cited from earlier work
[2] = target: denatured type I collagen (gelatin), rat tail (rat, UniProt P02454 152-1207; P02466 86-1125); assay: SPR
[3] = system: gelatin (denatured type I collagen); assay: Surface plasmon resonance binding to immobilized gelatin; parameters: species or system rat; conditions: 1 µM analyte, Biacore buffer pH 7.4; compared to WT CBD
[4] = system: native type I collagen; assay: Surface plasmon resonance binding to immobilized native type I collagen; parameters: species or system rat; conditions: 1 µM analyte, Biacore buffer pH 7.4; compared to WT CBD
Method in brief: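 Native non-pepsin-treated acid-soluble rat tail type I collagen in 10 mM sodium acetate, pH 4.5, was amine-coupled to EDC/NHS-activated CM5 chips at ~3000 RU, then ethanolamine-blocked; an uncoated flow cell served as control. Analytes at 1 µM in 10 mM HEPES, 150 mM NaCl, 0.005% P20, pH 7.4, flowed at 5 µl/min for 6 min. RU were averaged over 5 s before injection end. Chips were regenerated with 6 M guanidine-HCl, with WT CBD run at the start and end of each series.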

denatured type I collagen (gelatin), rat tail, sequence (P02454 152-1207, chain 1 of 2): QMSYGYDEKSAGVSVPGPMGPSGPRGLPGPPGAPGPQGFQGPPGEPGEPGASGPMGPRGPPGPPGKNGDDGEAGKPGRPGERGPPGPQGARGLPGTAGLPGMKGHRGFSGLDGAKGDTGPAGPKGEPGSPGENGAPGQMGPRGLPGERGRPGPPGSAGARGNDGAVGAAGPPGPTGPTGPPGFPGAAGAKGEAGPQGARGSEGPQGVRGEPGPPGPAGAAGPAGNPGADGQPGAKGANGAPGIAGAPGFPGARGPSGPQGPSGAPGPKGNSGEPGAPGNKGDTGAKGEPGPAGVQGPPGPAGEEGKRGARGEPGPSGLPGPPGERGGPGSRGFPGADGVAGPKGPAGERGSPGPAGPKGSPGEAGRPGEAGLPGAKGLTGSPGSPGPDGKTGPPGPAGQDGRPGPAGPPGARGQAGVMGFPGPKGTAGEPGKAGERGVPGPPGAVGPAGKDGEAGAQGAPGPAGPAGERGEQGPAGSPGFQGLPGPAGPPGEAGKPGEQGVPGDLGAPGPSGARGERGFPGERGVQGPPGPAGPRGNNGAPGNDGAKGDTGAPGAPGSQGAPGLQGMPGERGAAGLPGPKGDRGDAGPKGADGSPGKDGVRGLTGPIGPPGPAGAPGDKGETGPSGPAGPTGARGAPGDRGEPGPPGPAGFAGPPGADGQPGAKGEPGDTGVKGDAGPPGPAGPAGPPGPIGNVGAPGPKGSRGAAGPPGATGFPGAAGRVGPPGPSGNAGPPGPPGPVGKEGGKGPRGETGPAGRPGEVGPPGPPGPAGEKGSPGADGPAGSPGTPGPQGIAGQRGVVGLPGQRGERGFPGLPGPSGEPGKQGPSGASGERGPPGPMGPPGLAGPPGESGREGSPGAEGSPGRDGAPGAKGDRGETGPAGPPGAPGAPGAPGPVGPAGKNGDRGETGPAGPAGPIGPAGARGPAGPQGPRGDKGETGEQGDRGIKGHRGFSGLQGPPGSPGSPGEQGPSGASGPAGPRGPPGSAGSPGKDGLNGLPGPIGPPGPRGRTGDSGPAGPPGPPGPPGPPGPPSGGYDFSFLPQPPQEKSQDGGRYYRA
denatured type I collagen (gelatin), rat tail, sequence (P02466 86-1125, chain 2 of 2): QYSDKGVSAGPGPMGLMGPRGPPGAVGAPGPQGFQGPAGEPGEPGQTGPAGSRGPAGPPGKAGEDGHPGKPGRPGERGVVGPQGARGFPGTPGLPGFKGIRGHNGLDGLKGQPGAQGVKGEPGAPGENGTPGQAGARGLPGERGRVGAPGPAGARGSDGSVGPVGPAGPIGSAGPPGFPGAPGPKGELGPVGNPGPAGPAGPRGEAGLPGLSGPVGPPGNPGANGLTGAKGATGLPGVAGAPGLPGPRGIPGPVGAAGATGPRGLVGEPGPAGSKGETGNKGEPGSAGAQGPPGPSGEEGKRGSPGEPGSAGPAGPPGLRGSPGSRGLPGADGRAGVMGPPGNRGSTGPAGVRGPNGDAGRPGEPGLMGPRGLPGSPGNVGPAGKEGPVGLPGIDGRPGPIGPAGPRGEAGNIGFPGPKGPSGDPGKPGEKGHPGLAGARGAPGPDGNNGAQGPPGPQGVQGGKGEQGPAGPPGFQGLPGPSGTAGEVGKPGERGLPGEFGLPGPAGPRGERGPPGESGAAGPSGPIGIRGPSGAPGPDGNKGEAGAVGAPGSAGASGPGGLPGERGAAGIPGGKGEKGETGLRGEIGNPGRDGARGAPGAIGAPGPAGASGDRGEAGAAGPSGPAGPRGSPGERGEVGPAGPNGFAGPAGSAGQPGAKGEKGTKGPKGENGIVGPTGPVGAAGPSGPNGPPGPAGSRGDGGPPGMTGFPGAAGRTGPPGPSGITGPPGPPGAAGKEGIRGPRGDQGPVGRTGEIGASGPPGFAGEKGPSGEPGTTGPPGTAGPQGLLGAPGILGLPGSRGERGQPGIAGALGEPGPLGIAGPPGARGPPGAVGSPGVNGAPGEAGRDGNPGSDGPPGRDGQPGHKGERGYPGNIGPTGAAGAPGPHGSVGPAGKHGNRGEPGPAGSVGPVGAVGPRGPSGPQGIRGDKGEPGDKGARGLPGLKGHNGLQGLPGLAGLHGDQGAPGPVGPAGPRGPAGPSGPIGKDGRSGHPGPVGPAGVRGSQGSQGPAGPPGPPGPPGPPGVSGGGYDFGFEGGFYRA

Q: Which results are given for (Pro-Pro-Gly)6?
A: relative affinity of modules 1 and 2 versus module 3 for collagen-like peptide [1]: modules 1 and 2 have higher affinity; spectral perturbations of isolated CBD module 2 ([1]; early NMR study): spectral perturbations of the surface-exposed aromatic residues Phe21, Tyr38, Trp40, Tyr47, Tyr53 and Phe55, as well as the neighboring Gly33-Gly37 segment

B1: Recombinant collagen binding domain (CBD) from human MMP-2, wildtype (domain or fragment)
chain: VVRVKYGNADGEYCKFPFLFNGKEYNSCTDTGRSDGFLWCSTTYNFEKDGKYGFCPHEALFTMGGNAEGQPCKFPFRFQGTSYDSCTTEGRTDGYRWCGTTEDYDRDKKYGFCPETAMSTVGGNSEGAPCVFPFTFLGNKYESCTSAGRSDGKMWCATTANYDDDRKWGFCPDQ
modifications: 15N (or 15N and 13C) labelled for NMR; biotinylated for the microwell assay
Q: For B1, which Kd [2] is on record?
A: 2900 nM

B2: Y^329A: rCBD variant, single-point alanine substitution at Y^329, module 2 (protein)
chain: APSPIIKFPGDVAPKTDKELAVQYLNTFYGCPKESCNLFVLKDTLKKMQKFFGLPQTGDLDQNTIETMRKPRCGNPDVANYNFFPRKPKWDKNQITYRIIGYTPDLDPETVDDAFARAFQVWSDVTPLRFSRIHDGEADIMINFGRWEHGDGYPFDGKDGLLAHAFAPGTGVGGDSHFDDDELWTLGEGQVVRVKYGNADGEYCKFPFLFNGKEYNSCTDTGRSDGFLWCSTTYNFEKDGKYGFCPHEALFTMGGNAEGQPCKFPFRFQGTSYDSCTTEGRTDGYRWCGTTEDYDRDKKAGFCPETAMSTVGGNSEGAPCVFPFTFLGNKYESCTSAGRSDGKMWCATTANYDDDRKWGFCPDQGYSLFLVAAHEFGHAMGLEHSQDPGALMAPIYTYTKNFRLSQDDIKGIQELYGASPDIDLGTGPTPTLGPVTPEICKQDIVFDGIAQIRGEIFFFKDRFIWRTVTPRDKPMGPLLVATFWPELPEKIDAVYEAPQEEKAVFFAGNEYWIYSASTLERGYPKPLTSLGLPPDVQRVDAAFNWSKNKKTYIFAGDKFWRYNEVKKKMDPGFPKLIADAWNAIPDNLDAVVDLQGGGHSYFFKGAYYLKLENQSLKSVKFGSIKSDWLGC
modifications: biotinylated for the microwell assay; left off: His tag, end not stated, state not stated
Q: For B2, which “binding to gelatin / denatured type I collagen (SPR, RU)” value [3] is on record?
A: strong reduction in binding

Q: What about the “binding to native type I collagen (SPR, RU)” value [4] of the same molecule?
A: strong reduction in binding

B3: R^368A: rCBD variant, single-point alanine substitution at R^368, module 3 (protein)
chain: APSPIIKFPGDVAPKTDKELAVQYLNTFYGCPKESCNLFVLKDTLKKMQKFFGLPQTGDLDQNTIETMRKPRCGNPDVANYNFFPRKPKWDKNQITYRIIGYTPDLDPETVDDAFARAFQVWSDVTPLRFSRIHDGEADIMINFGRWEHGDGYPFDGKDGLLAHAFAPGTGVGGDSHFDDDELWTLGEGQVVRVKYGNADGEYCKFPFLFNGKEYNSCTDTGRSDGFLWCSTTYNFEKDGKYGFCPHEALFTMGGNAEGQPCKFPFRFQGTSYDSCTTEGRTDGYRWCGTTEDYDRDKKYGFCPETAMSTVGGNSEGAPCVFPFTFLGNKYESCTSAGASDGKMWCATTANYDDDRKWGFCPDQGYSLFLVAAHEFGHAMGLEHSQDPGALMAPIYTYTKNFRLSQDDIKGIQELYGASPDIDLGTGPTPTLGPVTPEICKQDIVFDGIAQIRGEIFFFKDRFIWRTVTPRDKPMGPLLVATFWPELPEKIDAVYEAPQEEKAVFFAGNEYWIYSASTLERGYPKPLTSLGLPPDVQRVDAAFNWSKNKKTYIFAGDKFWRYNEVKKKMDPGFPKLIADAWNAIPDNLDAVVDLQGGGHSYFFKGAYYLKLENQSLKSVKFGSIKSDWLGC
modifications: biotinylated for the microwell assay; left off: His tag, end not stated, state not stated
Q: For B3, which “binding to gelatin / denatured type I collagen (SPR, RU)” value [3] is on record?
A: strong reduction in binding

Q: And the “binding to native type I collagen (SPR, RU)” value [4]?
A: strong reduction in binding

B4: Y^381A: rCBD variant, single-point alanine substitution at Y^381, module 3 (protein)
chain: APSPIIKFPGDVAPKTDKELAVQYLNTFYGCPKESCNLFVLKDTLKKMQKFFGLPQTGDLDQNTIETMRKPRCGNPDVANYNFFPRKPKWDKNQITYRIIGYTPDLDPETVDDAFARAFQVWSDVTPLRFSRIHDGEADIMINFGRWEHGDGYPFDGKDGLLAHAFAPGTGVGGDSHFDDDELWTLGEGQVVRVKYGNADGEYCKFPFLFNGKEYNSCTDTGRSDGFLWCSTTYNFEKDGKYGFCPHEALFTMGGNAEGQPCKFPFRFQGTSYDSCTTEGRTDGYRWCGTTEDYDRDKKYGFCPETAMSTVGGNSEGAPCVFPFTFLGNKYESCTSAGRSDGKMWCATTANADDDRKWGFCPDQGYSLFLVAAHEFGHAMGLEHSQDPGALMAPIYTYTKNFRLSQDDIKGIQELYGASPDIDLGTGPTPTLGPVTPEICKQDIVFDGIAQIRGEIFFFKDRFIWRTVTPRDKPMGPLLVATFWPELPEKIDAVYEAPQEEKAVFFAGNEYWIYSASTLERGYPKPLTSLGLPPDVQRVDAAFNWSKNKKTYIFAGDKFWRYNEVKKKMDPGFPKLIADAWNAIPDNLDAVVDLQGGGHSYFFKGAYYLKLENQSLKSVKFGSIKSDWLGC
modifications: biotinylated for the microwell assay; left off: His tag, end not stated, state not stated
Q: For B4, which “binding to gelatin / denatured type I collagen (SPR, RU)” value [3] is on record?
A: strong reduction in binding

Q: And the “binding to native type I collagen (SPR, RU)” value [4]?
A: strong reduction in binding

B5: W^374A: rCBD variant, single-point alanine substitution at W^374, module 3 (protein)
chain: APSPIIKFPGDVAPKTDKELAVQYLNTFYGCPKESCNLFVLKDTLKKMQKFFGLPQTGDLDQNTIETMRKPRCGNPDVANYNFFPRKPKWDKNQITYRIIGYTPDLDPETVDDAFARAFQVWSDVTPLRFSRIHDGEADIMINFGRWEHGDGYPFDGKDGLLAHAFAPGTGVGGDSHFDDDELWTLGEGQVVRVKYGNADGEYCKFPFLFNGKEYNSCTDTGRSDGFLWCSTTYNFEKDGKYGFCPHEALFTMGGNAEGQPCKFPFRFQGTSYDSCTTEGRTDGYRWCGTTEDYDRDKKYGFCPETAMSTVGGNSEGAPCVFPFTFLGNKYESCTSAGRSDGKMACATTANYDDDRKWGFCPDQGYSLFLVAAHEFGHAMGLEHSQDPGALMAPIYTYTKNFRLSQDDIKGIQELYGASPDIDLGTGPTPTLGPVTPEICKQDIVFDGIAQIRGEIFFFKDRFIWRTVTPRDKPMGPLLVATFWPELPEKIDAVYEAPQEEKAVFFAGNEYWIYSASTLERGYPKPLTSLGLPPDVQRVDAAFNWSKNKKTYIFAGDKFWRYNEVKKKMDPGFPKLIADAWNAIPDNLDAVVDLQGGGHSYFFKGAYYLKLENQSLKSVKFGSIKSDWLGC
modifications: biotinylated for the microwell assay; left off: His tag, end not stated, state not stated
Q: Which results are given for B5?
A: binding to gelatin / denatured type I collagen (SPR, RU) [3]: strong reduction in binding; binding to native type I collagen (SPR, RU) [4]: strong reduction in binding
